ChEMBL document CHEMBL1151794, “Synthesis and pharmacological evaluation of bis-3-(3,4-dichlorophenyl)acrylamide derivatives as glycogen phosphorylase inhibitors” (Bioorg Med Chem, 2008)

Columns and labels:
[1] = biological target: T1, Glycogen phosphorylase, liver form (Homo sapiens, UniProt P06737); test: Inhibition of human liver glycogen phosphorylase a in absence of glucose
T1 sequence (P06737 whole entry): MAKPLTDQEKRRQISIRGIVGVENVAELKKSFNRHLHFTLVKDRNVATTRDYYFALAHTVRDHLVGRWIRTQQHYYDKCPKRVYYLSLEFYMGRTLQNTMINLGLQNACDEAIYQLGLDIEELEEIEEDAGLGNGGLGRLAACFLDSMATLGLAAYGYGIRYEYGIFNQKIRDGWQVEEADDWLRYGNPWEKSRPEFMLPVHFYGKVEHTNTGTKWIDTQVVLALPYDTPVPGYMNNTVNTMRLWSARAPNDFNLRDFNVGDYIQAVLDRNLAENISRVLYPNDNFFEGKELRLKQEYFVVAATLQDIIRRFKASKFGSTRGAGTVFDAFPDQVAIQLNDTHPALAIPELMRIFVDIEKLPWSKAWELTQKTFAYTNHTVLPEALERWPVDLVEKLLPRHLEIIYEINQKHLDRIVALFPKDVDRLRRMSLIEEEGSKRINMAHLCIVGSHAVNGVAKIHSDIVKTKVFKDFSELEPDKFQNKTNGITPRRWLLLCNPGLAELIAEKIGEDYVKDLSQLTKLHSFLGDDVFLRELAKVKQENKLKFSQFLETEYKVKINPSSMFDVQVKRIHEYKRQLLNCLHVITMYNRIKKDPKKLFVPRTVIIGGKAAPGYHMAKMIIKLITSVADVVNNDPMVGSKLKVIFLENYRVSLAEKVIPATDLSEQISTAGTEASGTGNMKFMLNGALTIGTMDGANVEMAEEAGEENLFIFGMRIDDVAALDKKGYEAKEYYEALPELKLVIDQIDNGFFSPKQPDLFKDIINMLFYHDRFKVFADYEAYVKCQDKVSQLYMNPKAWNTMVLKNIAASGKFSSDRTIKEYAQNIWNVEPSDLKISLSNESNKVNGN

[2] = biological target: T1, Glycogen phosphorylase, liver form; test: Inhibition of human liver glycogen phosphorylase a in presence of glucose
In short: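 Recombinant human liver GPa assayed in the forward direction by NADPH formation, coupled through phosphoglucomutase (77 U/L) and glucose-6-phosphate dehydrogenase (385 U/L). Conditions: pH 6.8 phosphate buffer with 45 mM KH2PO4, β-NADP, glucose 1,6-bisphosphate, 0.24% glycogen and 10.85 mM glucose. Compounds were added in DMSO before the enzyme; DMSO served as blank and caffeine as positive control. Enzyme addition started the reaction; IC50 was derived by logistic regression.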

[3] = biological target: T2, Glycogen phosphorylase, liver form (Homo sapiens) (UniProt P06737); test: Inhibition of human liver glycogen phosphorylase a in absence of glucose at 10 uM
T2 sequence (whole entry): T1 sequence (P06737 whole entry)

SMILES | IC50 [1] [µM] | IC50 [2] [µM] | inhibition [3] [%]
O=C(/C=C/c1ccc(Cl)c(Cl)c1)NCCS(=O)(=O)CCNC(=O)/C=C/c1ccc(Cl)c(Cl)c1 | 1.5 |  | 
O=C(/C=C/c1ccc(Cl)c(Cl)c1)NCC[S+]([O-])CCNC(=O)/C=C/c1ccc(Cl)c(Cl)c1 | 0.31 | 0.026 | 
CCCNC(=O)/C=C/c1ccc(Cl)c(Cl)c1 |  |  | 0
O=C(/C=C/c1ccc(Cl)c(Cl)c1)NCCSCCNC(=O)/C=C/c1ccc(Cl)c(Cl)c1 | 0.45 | 0.012 | 
O=C(/C=C/c1ccc(Cl)c(Cl)c1)NCCOCCNC(=O)/C=C/c1ccc(Cl)c(Cl)c1 | 0.43 | 0.026 | 
O=C(C#Cc1ccc(Cl)c(Cl)c1)NCCCCCNC(=O)C#Cc1ccc(Cl)c(Cl)c1 | 59 |  | 
O=C(/C=C/c1ccc(Cl)c(Cl)c1)NCCCCCCCNC(=O)/C=C/c1ccc(Cl)c(Cl)c1 | 11 |  | 
O=C(/C=C/c1ccc(Cl)c(Cl)c1)NCCNC(=O)/C=C/c1ccc(Cl)c(Cl)c1 | 20 |  | 
O=C(/C=C\c1ccc(Cl)c(Cl)c1)NCCCCCNC(=O)/C=C\c1ccc(Cl)c(Cl)c1 |  |  | 36
O=C(/C=C/c1ccc(Cl)c(Cl)c1)NCCCCCCCCNC(=O)/C=C/c1ccc(Cl)c(Cl)c1 | 33 |  | 
O=C(/C=C/c1ccc(Cl)c(Cl)c1)NCCCCCNC(=O)/C=C/c1ccc(Cl)c(Cl)c1 | 0.26 | 0.023 | 
O=C(/C=C/c1ccc(Cl)c(Cl)c1)NCCCNC(=O)/C=C/c1ccc(Cl)c(Cl)c1 | 55 |  | 
CC(C)(C)OC(=O)N(CCNC(=O)/C=C/c1ccc(Cl)c(Cl)c1)CCNC(=O)/C=C/c1ccc(Cl)c(Cl)c1 |  |  | 48
O=C(/C=C/c1ccc(Cl)c(Cl)c1)NCCNCCNC(=O)/C=C/c1ccc(Cl)c(Cl)c1 |  |  | 51
O=C(/C=C/c1ccc(Cl)c(Cl)c1)NCCCCCCNC(=O)/C=C/c1ccc(Cl)c(Cl)c1 | 18 |  | 
O=C(CCc1ccc(Cl)c(Cl)c1)NCCCCCNC(=O)CCc1ccc(Cl)c(Cl)c1 | 45 |  | 
O=C(/C=C/c1ccc(Cl)c(Cl)c1)NCCCCNC(=O)/C=C/c1ccc(Cl)c(Cl)c1 | 0.42 | 0.043 | 
